Measured values of several laboratories.
Read-out: microbial growth

| Structure (SMILES) | organism | assay | test system | setting | MIC |
| --- | --- | --- | --- | --- | --- |
| CC1(C)S[C@@H]2[C@H](NC(=O)[C@H](N)c3ccccc3)C(=O)N2[C@H]1C(=O)O | Salmonella enterica | – | – | 20 h, pH 7 | 1 µg/mL |
| O=C(Nc1ncc([N+](=O)[O-])s1)c1cccnc1F | Helicobacter pylori | broth dilution | 26695 | 27 h | 3.7 µM |
| C[C@@H](O)[C@H]1C(=O)N2C(C(=O)O)=C(S[C@@H]3CN[C@H](C(=O)N(C)C)C3)[C@H](C)[C@H]12 | Salmonella enterica | broth dilution | ENTERITIDIS | clinical isolate | ≤ 0.5 µg/mL |
| O=c1cc(-c2ccc(O)c(O)c2)oc2cc(O)cc(O)c12 | Helicobacter pylori | broth dilution | – | – | 3.9 µg/mL |
| CO/N=C(\C(=O)N[C@@H]1C(=O)N2C(C(=O)O)=C(CSc3nc(=O)c(=O)[nH]n3C)CS[C@H]12)c1csc(N)n1 | Salmonella enterica | – | F98, TYPHIMURIUM | 20 h, pH 5.5 | 0.25 µg/mL |
| O=C1NC(=S)S/C1=C\c1ccc(-c2ccc(N(c3ccccc3)c3ccccc3)cc2)c2ccccc12 | Bacillus cereus | broth dilution | ATCC10876 | – | 1000 µg/mL |
| Oc1ccc(-c2nc(-c3ccc(Oc4ccc(C(F)(F)F)cc4)cc3)no2)cc1 | Bacillus cereus | broth dilution | ATCC13061 | – | 2 µg/mL |
| O=C1NC(=S)S/C1=C\c1c2ccccc2c(-c2ccc(N(c3ccccc3)c3ccccc3)cc2)c2ccccc12 | Bacillus cereus | broth dilution | ATCC10876 | – | > 1000 µg/mL |
| CCN1CCN(c2cc3c(cc2F)c(=O)c(C(=O)O)cn3C2CC2)CC1 | Salmonella enterica | – | ENTERITIDIS | 20 h, pH 7.2 | 0.0625 µg/mL |
| O=C1NC(=S)N/C1=C\c1ccc(-c2ccc(N(c3ccccc3)c3ccccc3)cc2)c2ccccc12 | Bacillus cereus | broth dilution | ATCC10876 | – | > 1000 µg/mL |
| O=C(Nc1ncc([N+](=O)[O-])s1)C1CCCCC1 | Helicobacter pylori | broth dilution | 26695 | 27 h | 1.2 µM |
| O=C(O)CN1C(=O)/C(=C/c2ccc(-c3ccc(N(c4ccccc4)c4ccccc4)cc3)c3ccccc23)SC1=S | Bacillus cereus | broth dilution | ATCC10876 | – | 1000 µg/mL |
| Cc1cc(NS(=O)(=O)c2ccc(N)cc2)no1 | Salmonella enterica | – | – | 20 h, pH 7.2 | 64 µg/mL |
| O=C(O)CN1C(=O)/C(=C/c2c3ccccc3c(-c3ccc(N(c4ccccc4)c4ccccc4)cc3)c3ccccc23)NC1=S | Bacillus cereus | broth dilution | ATCC10876 | – | > 1000 µg/mL |
| CS(=O)(=O)c1ccc([C@@H](O)[C@@H](CF)NC(=O)C(Cl)Cl)cc1 | Salmonella enterica | – | F98, TYPHIMURIUM | 20 h, pH 5.5 | 4 µg/mL |
